Screening data deposited in PubChem by The Scripps Research Institute Molecular Screening Center.
CHRM5 PAM: potentiates acetylcholine response at human M5 receptor | P08912 | CHO-K1 hM5, Fluo-8 calcium, ACh EC20 PAM; 0% = ACh EC20, 100% = ACh EC100 | activation, % at 3 µM | 360,000 compounds, 0.3% hits | AID 624038;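 active = activation above the run cutoff, the mean activation of all test compounds plus 3 SD, cut at about 18% in these data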
Target sequence (P08912 whole entry, looked up): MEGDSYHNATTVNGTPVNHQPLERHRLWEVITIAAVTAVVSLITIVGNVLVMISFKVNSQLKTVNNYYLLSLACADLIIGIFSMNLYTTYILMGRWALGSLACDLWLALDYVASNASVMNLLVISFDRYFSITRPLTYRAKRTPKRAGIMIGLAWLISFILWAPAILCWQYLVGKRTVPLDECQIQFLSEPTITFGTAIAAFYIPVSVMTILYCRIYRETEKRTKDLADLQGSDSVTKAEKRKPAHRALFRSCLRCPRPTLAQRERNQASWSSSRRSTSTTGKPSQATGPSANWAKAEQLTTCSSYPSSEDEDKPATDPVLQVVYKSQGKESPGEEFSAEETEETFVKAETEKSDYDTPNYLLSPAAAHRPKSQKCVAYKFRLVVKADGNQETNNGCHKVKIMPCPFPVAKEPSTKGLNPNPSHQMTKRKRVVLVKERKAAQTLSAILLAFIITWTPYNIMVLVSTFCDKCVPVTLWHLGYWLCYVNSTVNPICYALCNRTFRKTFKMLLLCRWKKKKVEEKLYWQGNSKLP
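system = human M5 receptor in CHO-K1 cells | reagent = EC20 acetylcholine as agonist stimulus | compound dosing = single-point, 3 µM nominal | incubation = Fluo-8 loading 80 min at 37 °C plus 30 min room temperature | detection = Fluo-8 calcium dye fluorescence, kinetic read | benchmarks = low control EC20 acetylcholine (0%), high control EC100 acetylcholine (100%)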
M5 ag: CHRM5 agonism in calcium assay; P08912; CHO-K1 hM5 cells, Fluo-8 calcium fluorescence; 0% DMSO wells, 100% maximal acetylcholine response; activation, % at 3 µM; 360,000 compounds, 0.19% hits;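 active = activation above the run's mean over test compounds plus 3 SD, cut at about 23% in these data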;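 also: signal is peak over basal fluorescence ratio across the kinetic read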
M5 antag: CHRM5 antagonism in calcium assay. P08912. CHO-hM5 cells, Fluo-8 calcium fluorescence, ACh EC80. AID 624040. 360,000 compounds, 0.59% hits. inhibition, % at 3 µM;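 active = inhibition above a per-plate cutoff, the mean of that plate's test compounds plus 3 SD, cut at about 27% in these data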
CHRM4 antagonist: antagonists of human muscarinic M4 receptor (CHRM4). P08173. CHO-hM4 cells, ACh EC80, Fluo-8 calcium fluorescence. inhibition, % at 3 µM. 360,000 compounds, 0.73% hits. AID 624125;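 active = inhibition above its plate's cutoff, the mean inhibition of sample wells plus 3 SD, cut at about 27% in these data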
M4 ag: agonists of human muscarinic M4 receptor (CHRM4) | AID 624127 | 360,000 compounds, 0.14% hits | activation, % at 3 µM | P08173 | CHO-K1 hM4/Gqi5, Fluo-8 calcium fluorescence; vehicle 0%, full acetylcholine response 100%;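 active = activation above the run mean over all test wells plus 3 SD, cut at about 32% in these data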;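 also: peak over basal fluorescence ratio per well then scaled between controls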
CHRM4 PAM: potentiates acetylcholine response at human M4 receptor | 360,000 compounds, 0.4% hits | P08173 | AID 624126 | CHO-K1 hM4/Gqi5, Fluo-8 calcium fluorescence, ACh EC20; 0% = ACh EC20, 100% = maximal ACh | activation, % at 3 µM;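 active = activation above its plate's cutoff, the mean activation of sample wells plus 3 SD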
Of the large screens only hits and unclear results are named; the others gave an inactive call. A selection: hits, their analogues and other compounds. The true share with any hit is near 1.8%.

N/C(=N\OC(=O)CSc1ccccc1)c1ccccn1	CHRM4 PAM 21
CSCCC1NC(=O)C(C(C)=NNC(N)=O)=C1O (stereo unspecified)	none
Cc1ccccc1N(CC(=O)N1CCc2ccccc2C1)S(C)(=O)=O	none
O=c1c2cc(NC(=S)NCCCN3CCC(Cc4ccccc4)CC3)ccc2nc2n1CCCCC2	CHRM4 antagonist 44
Cc1nnc(SCC(=O)NC2CCCCC2)n1-c1ccccc1	none
CCN(CC)CCCN(Cc1cc2cc3c(cc2[nH]c1=O)OCO3)C(=S)Nc1ccc(OC)cc1	none
OC(c1ccccc1)(c1ccccc1)C1CCN(CCCOc2ccc(F)cc2)CC1	M5 antag 55.5, CHRM4 antagonist 65.5
CCN(CCn1cccn1)C(=O)CCc1nnc(CCCc2ccccc2)o1	none
COc1ccccc1N/C(N)=N/c1nc(C)cc(C)n1	none
Cc1ccc(C2(C)NC(=O)N(CC(=O)N3CCc4ccccc43)C2=O)cc1 (stereo unspecified)	none
Cc1cc([N+](=O)[O-])nn1CC(=O)Nc1ccccn1	CHRM4 PAM 25
CCOC(=O)Nc1ccc2c(COC(=O)C(NS(=O)(=O)c3ccc(Cl)cc3)C(C)O)cc(=O)oc2c1 (stereo unspecified)	none
CN(CC(=O)Nc1ccc(S(=O)(=O)N2CCCC2)cc1)Cc1c(F)cccc1Cl	none
Cc1cc(C)nc(NS(=O)(=O)c2ccc(NC(=O)C3CC3)cc2)n1	none
O=C(OCCN1C(=O)c2cccc3c(N4CCOCC4)ccc(c23)C1=O)c1ccccc1Cl	M5 antag 44.7, CHRM4 antagonist 40.1
CN(CC(=O)Nc1cccc2ccccc12)C(=O)c1ccc(F)cc1F	CHRM4 PAM 23.1
Cc1occc1C(=O)NC(C)C(C)(C)C (stereo unspecified)	CHRM4 antagonist 29
CCCCNc1cc(C)nc(NCc2ccccc2)n1	M5 antag 33, CHRM4 antagonist 33
CCN1CCN(CC(=O)Nc2ccc(C(C)=O)cc2)CC1	none
Cc1ncc(C[n+]2csc(C)c2C)c(N)n1	CHRM5 PAM 22
C/C=C/c1ccc(OCC(O)CN(C)Cc2ccc(SC)cc2)c(OC)c1 (stereo unspecified)	none
Cn1c(C(=O)NCC2CCCO2)cc2c(=O)[nH]c3ccccc3c21 (stereo unspecified)	CHRM4 PAM 28
CC(C)c1ccc(OCC(=O)NC(=S)Nc2ccc3c4c(cccc24)CC3)cc1	CHRM4 antagonist 30
CCN(CC)c1ncnc2c1ncn2Cc1c(Cl)cccc1Cl	CHRM4 PAM 21.5
COCCNS(=O)(=O)c1ccc2c(c1)C(=NO)c1cc(S(=O)(=O)NCCOC)ccc1-2	none
CN(CCOc1ccc(Cl)cc1)C(=O)C1CCN(C(=O)c2ccc(F)cc2)CC1	none
COc1ccc(C(CCN2CCCCC2)c2c(OC)cc(OC)c3c(-c4ccccc4)cc(=O)oc23)cc1 (stereo unspecified)	CHRM4 antagonist 34.2
Cc1cc(NC(=O)c2cccc(S(=O)(=O)N3CCCCCC3)c2)no1	none
CCOc1cccc(/C=C(/C#N)c2nc3ccccc3[nH]2)c1OCC(=O)O	none
COc1cc(NC(C)CCCN)c2ncccc2c1Oc1ccccc1 (stereo unspecified)	CHRM5 PAM 25.1
Oc1ccc(-c2n[nH]c(C(F)(F)F)c2-c2ccccc2)c(O)c1	M5 antag 64, CHRM4 antagonist 47
O=C(Nc1ccnn1C1CCN(Cc2ccccc2OC(F)F)CC1)c1cccnc1	none
O=C(NC(=S)N1CCCCC1CO)c1cccs1 (stereo unspecified)	CHRM5 PAM 24.3
O=S(=O)(c1cc(Cl)ccc1Cl)N1CC2CCCN2c2ccc(C(F)(F)F)cc21 (stereo unspecified)	CHRM4 antagonist 44.5
CCCCCC(=O)Nc1cc(S(=O)(=O)N2CCOCC2)ccc1N1CCCC1	CHRM5 PAM 30
O=S(=O)(O)c1cc(O)ccc1O	M5 ag 36.2
